# In ChEMBL document CHEMBL4002597, “Exploration of novel piperazine or piperidine constructed non-covalent peptidyl derivatives as proteasome inhibitors” (Eur J Med Chem, 2017):
# pIC50: −log10 of the molar value. Active and inactive are the calls of the source. No cut-off for these calls is given here.
# Columns and labels:
# [1] = molecular target: T1, Proteasome Macropain subunit MB1 (Homo sapiens, UniProt P28074); assay: Inhibition of chymotrypsin-like activity of human 20S proteasome pretreated for 15 mins followed by Suc-Leu-Leu-Val-Tyr-AMC substrate addition by fluorescence assay
# T1 sequence (P28074 whole entry): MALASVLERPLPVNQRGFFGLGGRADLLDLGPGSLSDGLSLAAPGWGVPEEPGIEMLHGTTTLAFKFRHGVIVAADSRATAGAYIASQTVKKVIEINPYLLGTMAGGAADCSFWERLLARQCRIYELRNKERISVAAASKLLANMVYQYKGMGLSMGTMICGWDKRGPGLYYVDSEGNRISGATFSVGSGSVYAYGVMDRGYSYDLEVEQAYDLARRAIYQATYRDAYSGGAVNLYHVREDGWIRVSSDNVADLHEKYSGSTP
# Summary of the method: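 Purified human proteasome (25 μg/mL) in 100 mM Tris-HCl pH 8.0 preincubated with compound 15 min, then Suc-Leu-Leu-Val-Tyr-AMC (50 μM) added; 50 μL reaction. AMC release followed as fluorescence increase at ex 355/em 460 nm. IC50 from sigmoidal variable-slope fit.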
# [2] = system: MM1.S; assay: Cytotoxicity against human MM1S cells measured after 72 hrs by MTS assay; format: functional, cell-based
# Summary of the method: (§1)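 MM-1S seeded at 2 × 10⁴/well or RPMI 8226 at 0.5 × 10⁴/well, 100 μL, exposed to compound 72 h. MTS added (0.5 mg/mL final) for 2–4 h, absorbance read at 490 nm with 690 nm background subtraction. Inhibition = (A_control − A_sample)/A_control; IC50 from sigmoidal variable-slope nonlinear fit.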
# [3] = system: RPMI-8226; assay: Cytotoxicity against human RPMI8226 cells measured after 72 hrs by MTS assay; format: functional, cell-based; conditions: RPMI-8226, 72 h; summary of the method: as §1
# [4] = molecular target: T2, Proteasome subunit beta type-5 (Mus musculus) (UniProt O55234); assay: Inhibition of chymotrypsin-like activity of 20S proteasome in mouse blood at 0.5 uM pretreated for 40 mins followed by Suc-Leu-Leu-Val-Tyr-AMC substrate addition by fluorescence assay
# T2 sequence (whole entry): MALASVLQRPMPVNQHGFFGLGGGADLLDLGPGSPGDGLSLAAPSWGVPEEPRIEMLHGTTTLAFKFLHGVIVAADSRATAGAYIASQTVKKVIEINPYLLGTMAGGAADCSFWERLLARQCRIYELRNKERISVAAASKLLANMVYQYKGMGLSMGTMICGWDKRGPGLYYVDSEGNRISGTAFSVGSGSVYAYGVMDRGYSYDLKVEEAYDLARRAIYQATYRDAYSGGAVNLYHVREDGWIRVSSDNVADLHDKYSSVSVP
# Summary of the method: (§2)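 Normal mouse whole blood incubated with compound (1:50 volume ratio) 40 min, then pelleted. Cells lysed in 5 mM EDTA pH 8.0 at 4 °C 60 min, lysate protein by Bradford. 100 μg protein assayed in 20 mM HEPES pH 8.0, 0.5 mM EDTA, 0.05% SDS, 1% DMSO with 50 μM […]; fluorescence ex 355/em 460 nm.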
# [5] = system: Mus musculus; assay: In vivo inhibition of chymotrypsin-like activity of 20S proteasome in blood cell of BALB/c mouse at 5 mg/kg, iv after 2 hrs using Suc-Leu-Leu-Val-Tyr-AMC substrate measured by fluorescence assay; format: functional
# Summary of the method: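 BALB/c mice 6-8 weeks, 3 per group, single i.v. dose; positive control 5 mg/kg. Tail-vein blood taken at 1, 2 and 24 h into K2-EDTA tubes. Blood PBS-washed, cells lysed in 5 mM EDTA pH 8.0 for 60 min at 4 °C, clarified lysate assayed for chymotrypsin-like activity as in the in vitro assay.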
# [6] = molecular target: T2, Proteasome subunit beta type-5 (Mus musculus); assay: Inhibition of chymotrypsin-like activity of 20S proteasome in mouse blood at 2.5 uM pretreated for 40 mins followed by Suc-Leu-Leu-Val-Tyr-AMC substrate addition by fluorescence assay relative to control; summary of the method: as §2
# [7] = Half-life in mouse plasma at 2 uM by LC-MS/MS analysis; format: ADME, cell-free
# Summary of the method: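 Mouse plasma on sodium heparin. 10 mM DMSO stocks diluted to 0.02 mM in 0.05 M sodium phosphate with 0.5% BSA, then spiked into pre-warmed plasma to 2 µM final, duplicates (n=2), 37 °C water bath. Each time point quenched with acetonitrile; sonicated, shaken, centrifuged, supernatant diluted 1:1 in water, LC-MS/MS.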
SMILES,pIC50 [1],pIC50 [2],pIC50 [3],also measured
C[C@H](NC(=O)[C@H](CC(=O)NCC(C)(C)C)NC(=O)N1CCC(C(=O)Nc2cnccn2)CC1)C(=O)NCc1ccccc1Cl,7.71,,,
CC(C)(C)CNC(=O)C[C@H](NC(=O)C1CCN(C(=O)c2ccc(F)cc2)CC1)C(=O)N[C@@H](CCc1ccccc1)C(=O)NCc1ccccc1Cl,8.59,7.50,7.64,
CC(C)C[C@H](NC(=O)[C@H](CCc1ccccc1)NC(=O)CN1CCOCC1)C(=O)N[C@@H](Cc1ccccc1)C(=O)N[C@@H](CC(C)C)C(=O)[C@@]1(C)CO1 [CARFILZOMIB],,8.82,,inhibition [4]: Active; inhibition [5]: Active; inhibition [6]: Active
CC(C)(C)CNC(=O)C[C@H](NC(=O)N1CCC(NC(=O)c2cnccn2)CC1)C(=O)N[C@@H](CCc1ccccc1)C(=O)NCc1ccccc1Cl,8.96,7.73,7.69,
COc1ccc(NC(=O)C2CCN(C(=O)N[C@@H](CC(=O)NCC(C)(C)C)C(=O)N[C@@H](CCc3ccccc3)C(=O)NCc3ccccc3Cl)CC2)cc1,7.59,,,
CC(C)(C)CNC(=O)C[C@H](NC(=O)N1CCC(C(=O)Nc2cnccn2)CC1)C(=O)N[C@@H](CCc1ccccc1)C(=O)NCc1ccccc1Cl,9.22,7.80,7.77,inhibition [6]: > 70%
CC(C)(C)CNC(=O)C[C@H](NC(=O)N1CCN(C(=O)c2ccc(F)cc2)CC1)C(=O)N[C@@H](CCc1ccccc1)C(=O)NCc1ccccc1Cl,8.42,,,
CC(C)(C)CNC(=O)C[C@H](NC(=O)N1CCC(NC(=O)c2cnccn2)CC1)C(=O)N[C@@H](CCc1ccccc1)C(=O)NCc1ccc(F)cc1F,7.97,,,
CC(C)(C)CNC(=O)C[C@H](NC(=O)N1CCC(C(=O)Nc2cnccn2)CC1)C(=O)N[C@@H](CCc1ccccc1)C(=O)NCc1ccc2c(c1)OCO2,8.54,,,
CC(C)(C)CNC(=O)C[C@H](NC(=O)c1ccc(F)cc1)C(=O)N[C@@H](CCc1ccccc1)C(=O)NCc1ccccc1Cl,,,,half-life at 2 µM [7]: 5.61 h
CC(C)(C)CNC(=O)C[C@H](NC(=O)N1CCC(NC(=O)c2cnccn2)CC1)C(=O)N[C@@H](Cc1ccccc1)C(=O)NCc1ccccc1Cl,7.39,,,
CC(C)(C)CNC(=O)C[C@H](NC(=O)N1CCC(NC(=O)c2ccc(F)cc2)CC1)C(=O)N[C@@H](CCc1ccccc1)C(=O)NCc1ccccc1Cl,8.92,8.20,8.08,inhibition in vivo at 5 mg/kg [5]: > 50%; half-life at 2 µM [7]: 11.2 h; inhibition [6]: > 70%
CC(C)(C)CNC(=O)C[C@H](NC(=O)N1CCC(NC(=O)c2cnccn2)CC1)C(=O)N[C@@H](CCc1ccccc1)C(=O)NCc1ccc2c(c1)OCO2,8.00,,,
CC(C)(C)CNC(=O)C[C@H](NC(=O)N1CCC(C(=O)Nc2ccccn2)CC1)C(=O)N[C@@H](CCc1ccccc1)C(=O)NCc1ccccc1Cl,9.00,8.37,8.42,
CC(C)(C)CNC(=O)C[C@H](NC(=O)C1CCN(C(=O)c2cnccn2)CC1)C(=O)N[C@@H](CCc1ccccc1)C(=O)NCc1ccccc1Cl,8.62,7.93,7.80,
CC(C)C[C@H](NC(=O)[C@H](CC(=O)NCC(C)(C)C)NC(=O)N1CCC(NC(=O)c2cnccn2)CC1)C(=O)NCc1ccccc1Cl,7.66,,,
C[C@H](NC(=O)[C@H](CC(=O)NCC(C)(C)C)NC(=O)N1CCC(NC(=O)c2cnccn2)CC1)C(=O)NCc1ccccc1Cl,7.88,,,
CC(C)(C)CNC(=O)C[C@H](NC(=O)N1CCC(C(=O)Nc2cnccn2)CC1)C(=O)N[C@@H](CCc1ccccc1)C(=O)NCc1ccc(F)cc1F,8.18,,,
CC(C)(C)CNC(=O)C[C@H](NC(=O)N1CCC(C(=O)Nc2cnccn2)CC1)C(=O)N[C@@H](Cc1ccccc1)C(=O)NCc1ccccc1Cl,7.74,,,
CC(C)(C)CNC(=O)C[C@H](NC(=O)N1CCC(C(=O)NCc2nccs2)CC1)C(=O)N[C@@H](CCc1ccccc1)C(=O)NCc1ccccc1Cl,9.00,7.65,7.68,inhibition [4]: Active; inhibition [6]: Active
CC(C)(C)CNC(=O)C[C@H](NC(=O)N1CCC(C(=O)Nc2ccc(C(F)(F)F)cc2)CC1)C(=O)N[C@@H](CCc1ccccc1)C(=O)NCc1ccccc1Cl,6.72,,,
CC(C)C[C@H](NC(=O)[C@H](CC(=O)NCC(C)(C)C)NC(=O)N1CCC(C(=O)Nc2cnccn2)CC1)C(=O)NCc1ccccc1Cl,7.94,,,
CC(C)(C)CNC(=O)C[C@H](NC(=O)N1CCC(C(=O)Nc2nccs2)CC1)C(=O)N[C@@H](CCc1ccccc1)C(=O)NCc1ccccc1Cl,9.05,8.14,7.99,inhibition [4]: Active; inhibition [6]: Active
CC(C)(C)CNC(=O)C[C@H](NC(=O)N1CCC(C(=O)Nc2cccnc2)CC1)C(=O)N[C@@H](CCc1ccccc1)C(=O)NCc1ccccc1Cl,9.15,7.68,7.68,inhibition [6]: > 70%
CC(C)(C)CNC(=O)C[C@H](NC(=O)N1CCC(C(=O)Nc2ccon2)CC1)C(=O)N[C@@H](CCc1ccccc1)C(=O)NCc1ccccc1Cl,8.15,,,
CC(C)(C)CNC(=O)C[C@H](NC(=O)N1CCC(C(=O)Nc2ccc(F)cc2)CC1)C(=O)N[C@@H](CCc1ccccc1)C(=O)NCc1ccccc1Cl,8.82,7.90,7.86,inhibition [4]: Active; inhibition [6]: Active
